From ChEMBL document CHEMBL1817572, “New, potent, selective, and short-acting peptidic V1a receptor agonists” (J Med Chem, 2011)
Numbered stars: 1 amine (or outer) side, 2 acyl side, 3 side chain; on linkers, the order of the positions; unused ones are H or OH. Bridge positions count the residues as written; N and C are the ends. Square brackets hold non-standard residues; d marks the D form. Peptide text beside a SMILES is read from it. * marks the point of attachment. Orn(Me) = CN(CCC[C@H](N[*:1])C(=O)[*:2])[*:3]; Ala(cPent) = N[C@@H](CC1CCCC1)C(=O)O; Orn(Pr) = CCCNCCC[C@H](N)C(=O)O; Aad = N[C@@H](CCCC(=O)O)C(=O)O; Cha = N[C@@H](CC1CCCCC1)C(=O)O; NH(3-hydroxypropyl) = OCCCN*; Orn = NCCC[C@H](N)C(=O)O; Dab = NCC[C@H](N)C(=O)O

Columns and labels:
[1] = target: T1, Oxytocin receptor (Homo sapiens, UniProt P30559); test: Agonist activity at human OT receptor expressed in CHO-K1 cells by luciferase reporter gene assay; type: functional, cell-based
T1 sequence (P30559 whole entry): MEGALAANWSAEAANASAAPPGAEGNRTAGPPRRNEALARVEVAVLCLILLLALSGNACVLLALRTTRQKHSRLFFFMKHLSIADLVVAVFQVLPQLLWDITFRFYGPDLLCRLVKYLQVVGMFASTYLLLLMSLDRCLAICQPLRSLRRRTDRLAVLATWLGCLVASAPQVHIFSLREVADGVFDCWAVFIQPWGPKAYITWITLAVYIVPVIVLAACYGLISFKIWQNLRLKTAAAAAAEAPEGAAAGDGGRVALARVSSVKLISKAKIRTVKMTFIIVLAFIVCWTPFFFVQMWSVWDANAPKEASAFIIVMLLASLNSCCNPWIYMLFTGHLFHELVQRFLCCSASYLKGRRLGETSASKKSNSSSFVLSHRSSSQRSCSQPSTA

[2] = tested on: Rattus norvegicus; test: Vasoconstriction in Wistar rat assessed as assessed as decay in vasopressive duration of action at 2 nmol/kg, iv bolus measured over 10 sec interval; type: functional
How it was run: (§1)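 Fasted male Wistar rats (206–340 g) under isoflurane, then thiobutabarbital 150 mg/kg ip, ventilated, 37–38 °C, with carotid pressure and jugular dosing. Dibenamine 1.8 mg/rat iv pretreatment. Sequence: iv boluses (0.5 mL/kg) of heparinized vehicle, then two reference doses of 0.1 nmol/kg, then two test doses; one matches the reference diastolic pressure rise. Relative duration = reference decay rate / test decay rate; mean ± SEM.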

[3] = target: T2, Vasopressin V1a receptor (Homo sapiens, UniProt P37288); test: Agonist activity at recombinant human vasopressin V1a receptor expressed in HEK293 cells by luciferase reporter gene assay; type: functional, cell-based; settings: read-out: EC50
Target sequence in this assay (P37288 whole entry): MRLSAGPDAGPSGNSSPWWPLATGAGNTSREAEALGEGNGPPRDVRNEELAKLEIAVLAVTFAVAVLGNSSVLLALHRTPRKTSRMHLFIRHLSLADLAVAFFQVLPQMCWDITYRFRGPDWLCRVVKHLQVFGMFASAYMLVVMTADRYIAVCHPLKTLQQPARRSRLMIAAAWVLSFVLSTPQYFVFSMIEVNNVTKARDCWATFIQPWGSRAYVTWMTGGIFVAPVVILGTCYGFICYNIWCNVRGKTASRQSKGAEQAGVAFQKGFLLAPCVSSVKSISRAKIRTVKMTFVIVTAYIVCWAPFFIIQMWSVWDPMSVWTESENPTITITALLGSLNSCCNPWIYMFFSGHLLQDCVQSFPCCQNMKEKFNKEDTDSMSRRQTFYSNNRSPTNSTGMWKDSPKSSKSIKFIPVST

[4] = organism: Homo sapiens; test: Selectivity ratio of EC50 for human vasopressin V1b receptor to EC50 for human vasopressin V1a receptor
[5] = target: T3, Vasopressin V2 receptor (Homo sapiens, UniProt P30518); test: Agonist activity at recombinant human vasopressin V2 receptor expressed in HEK293 cells by luciferase reporter gene assay; type: functional, cell-based
[6] = organism: Homo sapiens; test: Selectivity ratio of EC50 for human oxytocin receptor to EC50 for human vasopressin V1a receptor
[7] = target: Vasopressin V1a receptor (Rattus norvegicus, UniProt P30560); test: Agonist activity at recombinant rat vasopressin V1a receptor expressed in HEK293 cells by luciferase reporter gene assay; type: functional, cell-based; settings: read-out: EC50
[8] = target: Vasopressin V1a/V2 (Homo sapiens) (UniProt P30518+P37288); test: Selectivity ratio of EC50 for human vasopressin V2 receptor to EC50 for human vasopressin V1a receptor
[9] = target: T4, Vasopressin V1b receptor (Homo sapiens, UniProt P47901); test: Agonist activity at recombinant human vasopressin V1b receptor expressed in Flp-In-293 cells by luciferase reporter gene assay; type: functional, cell-based; settings: read-out: EC50
T4 sequence (P47901 whole entry): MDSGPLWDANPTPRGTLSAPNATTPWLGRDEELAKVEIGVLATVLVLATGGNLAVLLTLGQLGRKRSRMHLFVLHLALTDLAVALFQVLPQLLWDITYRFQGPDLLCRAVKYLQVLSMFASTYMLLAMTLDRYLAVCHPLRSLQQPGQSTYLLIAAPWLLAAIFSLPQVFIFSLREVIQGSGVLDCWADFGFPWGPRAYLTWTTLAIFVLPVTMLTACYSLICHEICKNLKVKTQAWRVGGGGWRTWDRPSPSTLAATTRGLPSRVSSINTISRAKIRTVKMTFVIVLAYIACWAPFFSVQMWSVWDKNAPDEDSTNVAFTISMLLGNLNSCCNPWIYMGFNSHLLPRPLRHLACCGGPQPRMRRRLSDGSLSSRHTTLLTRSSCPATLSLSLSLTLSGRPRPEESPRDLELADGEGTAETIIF
How it was run: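 Reporter gene assays in HEK293 cells transiently cotransfected with V1a (human or rat) or human V2 receptor vector plus NFAT-luciferase (V1a) or CRE-luciferase (V2) reporter; V1b in Flp-In-293 stably expressing receptor, OT in CHO-K1 stably expressing receptor, both transiently transfected with NFAT-luciferase. Two days post-transfection, peptides added for 5 h at 37 °C, lysis with luciferin, luminescence read.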

[10] = target: T3, Vasopressin V2 receptor; test: Partial agonist activity at recombinant human vasopressin V2 receptor expressed in HEK293 cells by luciferase reporter gene assay; type: functional, cell-based
How it was run: (§2)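 Same luciferase reporter systems (OT in stable CHO-K1, V1b in stable Flp-In-293, each with transient NFAT-luciferase; V1a in HEK293 with NFAT-luciferase, V2 in HEK293 with CRE-luciferase). Peptides added for 5 h at 37 °C two days post-transfection, luminescence read. Partial agonism means efficacy <70%.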

[11] = tested on: Rattus norvegicus; test: Vasoconstriction in Wistar rat assessed as assessed as decay in vasopressive duration of action at 3 nmol/kg, iv bolus measured over 10 sec interval; type: functional; how it was run: as §1
[12] = target: T5, Oxytocin receptor (Homo sapiens) (UniProt P30559); test: Partial agonist activity at human OT receptor expressed in CHO-K1 cells by luciferase reporter gene assay; type: functional, cell-based; how it was run: as §2
T5 sequence (whole entry): T1 sequence (P30559 whole entry)

[13] = tested on: Rattus norvegicus; test: Vasoconstriction in Wistar rat assessed as decay in vasopressive duration of action at 0.3 nmol/kg, iv bolus measured over 10 sec interval; type: functional; parameters: unit not given here
[14] = target: T2, Vasopressin V1a receptor; test: Partial agonist activity at recombinant human vasopressin V1a receptor expressed in HEK293 cells by luciferase reporter gene assay; type: functional, cell-based; how it was run: as §2
Target sequence in this assay (P37288 whole entry, looked up): as the sequence (P37288 whole entry) above

T3 sequence (P30518 whole entry): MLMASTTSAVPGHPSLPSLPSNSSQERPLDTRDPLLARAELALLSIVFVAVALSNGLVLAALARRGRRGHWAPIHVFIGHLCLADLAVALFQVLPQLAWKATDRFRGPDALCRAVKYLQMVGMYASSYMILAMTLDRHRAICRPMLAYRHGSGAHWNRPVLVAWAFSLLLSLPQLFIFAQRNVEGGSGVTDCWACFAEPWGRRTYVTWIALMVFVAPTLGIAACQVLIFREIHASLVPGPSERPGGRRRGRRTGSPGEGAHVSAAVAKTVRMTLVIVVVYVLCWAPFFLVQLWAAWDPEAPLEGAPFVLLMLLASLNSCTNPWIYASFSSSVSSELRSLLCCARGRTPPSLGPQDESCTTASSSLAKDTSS
Chain of Vasopressin V1a/V2 (Homo sapiens) (P30518 whole entry, looked up): as the sequence (P30518 whole entry) above
Chain of Vasopressin V1a/V2 (Homo sapiens) (P37288 whole entry, looked up): as the sequence (P37288 whole entry) above
Chain of Vasopressin V1a receptor (Rattus norvegicus, UniProt P30560) (P30560 whole entry): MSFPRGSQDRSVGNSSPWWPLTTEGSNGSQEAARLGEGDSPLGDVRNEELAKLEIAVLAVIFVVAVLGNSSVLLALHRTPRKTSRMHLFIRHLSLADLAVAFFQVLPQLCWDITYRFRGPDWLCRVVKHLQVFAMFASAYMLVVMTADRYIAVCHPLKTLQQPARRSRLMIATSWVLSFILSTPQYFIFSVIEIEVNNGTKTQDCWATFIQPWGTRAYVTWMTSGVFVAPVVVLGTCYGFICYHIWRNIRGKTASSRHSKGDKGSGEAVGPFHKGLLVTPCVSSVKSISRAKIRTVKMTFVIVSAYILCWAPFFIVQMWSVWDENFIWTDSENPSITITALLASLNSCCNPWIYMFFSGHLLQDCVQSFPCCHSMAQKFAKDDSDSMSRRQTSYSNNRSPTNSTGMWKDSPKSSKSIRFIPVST

SMILES	EC50 ([1]; cho-k1, read-out: EC50) [nM]	EC50 ([1]; read-out: pEC50 (converted)) [nM]	Time [2] [unitless ratio]	EC50 [3] [nM]	Ratio EC50 [4]	EC50 ([5]; hek293, read-out: EC50) [nM]	EC50 ([5]; read-out: pEC50 (converted)) [nM]	Ratio EC50 [6]	EC50 [7] [nM]	Ratio EC50 [8]	EC50 [9] [nM]	EC50 ([5]; read-out: EC50) [nM]	Efficacy [10] [%]	Time [11] [unitless ratio]	EC50 ([1]; read-out: EC50) [nM]	Efficacy [12] [%]	Time [13]	Efficacy [14] [%]
CC[C@H](C)[C@@H]1NC(=O)[C@H](Cc2ccccc2)NC(=O)[C@@H](N)CSSC[C@@H](C(=O)N2CCC[C@H]2C(=O)N[C@@H](CCCN)C(=O)NCC(N)=O)NC(=O)[C@H](CC(N)=O)NC(=O)[C@H](CC(=O)NCCCO)NC1=O (H-CFID(NH(3-hydroxypropyl))NCP[Orn]G-NH2; disulfide 1-6)	> 10000	> 10000	1.7	2.1	9	> 10000	> 10000	> 4700	2.7	> 4700	19							
CCNC(=O)C[C@@H]1NC(=O)[C@H]([C@@H](C)CC)NC(=O)[C@H](Cc2ccccc2)NC(=O)[C@@H](N)CSSC[C@@H](C(=O)N2CCC[C@H]2C(=O)N[C@@H](CCN)C(=O)NCC(N)=O)NC(=O)[C@H](CC(N)=O)NC1=O (H-CFID(NHEt)NCP[Dab]G-NH2; disulfide 1-6)	> 10000	> 10000		2.7	7.7			> 3700	4.8	590	21	1600	< 70	1.3				
CC[C@H](C)[C@@H]1NC(=O)[C@H](Cc2ccccc2)NC(=O)[C@@H](N)CSSC[C@@H](C(=O)N2CCC[C@H]2C(=O)N[C@@H](CCCN)C(=O)NCC(N)=O)NC(=O)[C@H](CC(N)=O)NC(=O)[C@H](CC(N)=O)NC1=O (H-CFINNCP[Orn]G-NH2; disulfide 1-6)	> 10000	> 10000		1.4	20	> 10000	> 10000	> 7100	8.2	> 7100	29			1.4				
CC[C@H](C)[C@@H]1NC(=O)[C@H](Cc2ccccc2)NC(=O)[C@@H](N)CSSC[C@@H](C(=O)N2CCC[C@H]2C(=O)N[C@@H](CCCNC)C(=O)NCC(N)=O)NC(=O)[C@H](CC(N)=O)NC(=O)[C@H](CCC(N)=O)NC1=O (H-CFIQNCP[Orn(Me)]G-NH2; disulfide 1-6)				0.26	280			61	0.29	500	74	130			16	< 70	2.6	
CCCNCCC[C@H](NC(=O)[C@@H]1CCCN1C(=O)[C@@H]1CSSC[C@H](N)C(=O)N[C@@H](Cc2ccccc2)C(=O)N[C@@H]([C@@H](C)CC)C(=O)N[C@@H](CCC(N)=O)C(=O)N[C@@H](CC(N)=O)C(=O)N1)C(=O)NCC(N)=O (H-CFIQNCP[Orn(Pr)]G-NH2; disulfide 1-6)				0.21	180			150	0.1	660	38	140			32		1.9	
CC[C@H](C)[C@@H]1NC(=O)[C@H](Cc2ccccc2)NC(=O)[C@@H](N)CSSC[C@@H](C(=O)N2CCC[C@H]2C(=O)N[C@@H](CCCN)C(=O)NCC(N)=O)NC(=O)[C@H](CC(N)=O)NC(=O)[C@H](CCCC(N)=O)NC1=O (H-CFI[Aad](NH2)NCP[Orn]G-NH2; disulfide 1-6)	> 10000	> 10000	3.4	0.9	51			> 11000	0.34	1700	46	1600	< 70					< 70
CC[C@H](C)[C@@H]1NC(=O)[C@H](CC2CCCC2)NC(=O)[C@@H](N)CSSC[C@@H](C(=O)N2CCC[C@H]2C(=O)N[C@@H](CCN)C(=O)NCC(N)=O)NC(=O)[C@H](CC(N)=O)NC(=O)[C@H](CCC(N)=O)NC1=O (H-C[Ala(cPent)]IQNCP[Dab]G-NH2; disulfide 1-6)	> 10000	> 10000		0.8	25			> 12000	4.2	1500	20	1200		2.3				
CC[C@H](C)[C@@H]1NC(=O)[C@H](CC2CCCCC2)NC(=O)[C@@H](N)CSSC[C@@H](C(=O)N2CCC[C@H]2C(=O)N[C@@H](CCN)C(=O)NCC(N)=O)NC(=O)[C@H](CC(N)=O)NC(=O)[C@H](CCC(N)=O)NC1=O (H-C[Cha]IQNCP[Dab]G-NH2; disulfide 1-6)	> 10000	> 10000	3.1	0.25	32			> 40000	2.1	3000	8	760						
CC[C@H](C)[C@@H]1NC(=O)[C@H](Cc2ccccc2)NC(=O)[C@@H](N)CSSC[C@@H](C(=O)N2CCC[C@H]2C(=O)N[C@@H](CCCNC(C)C)C(=O)NCC(N)=O)NC(=O)[C@H](CC(N)=O)NC(=O)[C@H](CCCC(N)=O)NC1=O [SELEPRESSIN]		1100		2.4	140			450	0.55	1100	340	2700	< 70		1100	< 70	1.4	
